Shown are actives, neighbours in structure and some others; about 2.1% of the full set was active somewhere.
Scp1 inh = Scp-1 (human) phosphatase inhibition. Q9GZU7. Recombinant Scp1, phosphopeptide, malachite green phosphate absorbance. inhibition, % at 20 µM. actives 0.88% (n = 340,000). AID 493091;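 active means inhibition above about 50% at 20 µM, limit read from the data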
Target sequence (Q9GZU7 76-261 limits assumed): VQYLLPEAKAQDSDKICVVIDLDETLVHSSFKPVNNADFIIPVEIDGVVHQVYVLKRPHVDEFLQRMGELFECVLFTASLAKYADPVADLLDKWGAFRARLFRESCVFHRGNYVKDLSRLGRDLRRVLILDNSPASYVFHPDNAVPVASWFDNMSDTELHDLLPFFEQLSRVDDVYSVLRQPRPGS
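Test system: SCP-1 phosphatase catalytic domain, residues 76-261; measured by: colorimetric phosphate reagent with accelerator and stabiliser, absorbance at 630 nm; timing: enzyme reaction 45 min at room temperature, colour 5 min, stabilisation 30 min; also added: Phosphorylated 17-residue peptide substrate; compound dosing: one concentration, 20 µM, with 1.0% DMSO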
SUMO1 PPI mod = SUMO1-SIM interaction modulation; P63165; SUMO1 binding to a labelled peptide, TR-FRET, 1 h; inhibition, % at 20 µM; actives 0.33% (n = 360,000); in the data active means inhibition above about 37%
Target sequence (P63165 whole entry, looked up): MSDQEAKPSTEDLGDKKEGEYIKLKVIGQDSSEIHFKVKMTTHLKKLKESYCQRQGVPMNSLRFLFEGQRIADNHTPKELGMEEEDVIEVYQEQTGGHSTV
LMPTP block = blocks human LMPTP phosphatase; recombinant LMPTP-A, OMFP fluorogenic substrate, fluorescence intensity; inhibition, % at 20 µM; actives 0.22% (n = 360,000); AID 651560;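 active means compounds that cut the enzyme signal by at least half of the control window in the single-dose screen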
Target sequence (P24666 whole entry, looked up): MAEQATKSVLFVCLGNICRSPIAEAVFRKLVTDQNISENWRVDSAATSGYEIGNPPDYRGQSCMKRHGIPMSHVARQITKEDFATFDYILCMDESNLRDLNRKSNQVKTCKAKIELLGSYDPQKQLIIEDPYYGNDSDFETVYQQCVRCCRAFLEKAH
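Assay system: LMPTP-A phosphatase enzyme | Input: 0.625 nM enzyme | Also added: Fluorogenic phosphatase substrate OMFP at 400 µM final | Compound dosing: One test concentration per compound, 20 µM, with 3% DMSO overall | Schedule: 50 min enzyme reaction at room temperature, protected from light | Signal: Fluorescence intensity | Benchmarks: no-enzyme and uninhibited controls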
GRK2 aptamer HTS = blocks RNA aptamer binding to human GRK2 | P25098 | bead flow cytometry, FAM-aptamer displacement from GRK2 | inhibition of aptamer binding, % at 10 µM | actives 0.59% (n = 330,000) | AID 488847;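 active means inhibition of aptamer binding above 40%, roughly 3 SD of noise, on plates passing a quality check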;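 further: median bead fluorescence of bound FAM aptamer so fluorescent compounds give negative values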
STEP block = blocks human striatal-enriched tyrosine phosphatase; actives 0.25% (n = 360,000); inhibition, % at 20 µM; P54829; recombinant STEP, OMFP fluorogenic substrate, fluorescence;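 active means inhibition at 20 µM, scaled per plate between control wells, above about 37%, limit read from the data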
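System: isolated STEP enzyme; schedule: 20 min enzyme reaction at room temperature, protected from light; medium: Bis-Tris buffer pH 6.0, 2.5 mM DTT, 0.005% Tween 20; signal: fluorescence, 480/540 nm; dosing: single compound dose of 20 µM, 1% DMSO final; also added: OMFP substrate, 25 µM final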
DNMT1 inh = blocks human DNA methyltransferase DNMT1. AID 588458. actives 0.83% (n = 360,000). DNMT1 molecular beacon, Hinp1I cleavage, fluorescence. inhibition (reported as % activation of signal), % at 10 µM; in the data active means inhibition above about 50%
Of the large screens only hits and unclear results are named; the others gave an inactive call.

CCn1cc(C(=O)O)c(=O)c2cnc(N3CCN(C(=S)NC(=O)c4ccc(Cl)cc4Cl)CC3)nc21	LMPTP block 51
Cc1cccc(C)c1NC(=O)CSCC(=O)c1ccc(O)c(O)c1	LMPTP block 48
NC(=S)n1[nH]c(-c2ccc([N+](=O)[O-])cc2)c(N=Nc2ccc(Cl)cc2)c1=O	SUMO1 PPI mod 87, DNMT1 inh 107 (no result: GRK2 aptamer HTS)
O=C(COc1ccc2c(-c3ccccc3)cc(=O)oc2c1)Nc1ccc(CCO)cc1	LMPTP block 66
O=c1c2cc(Cl)ccc2nc(-c2ccccc2)n1O	none
c1ccc(-c2csc(N3CCCCCC3)n2)cc1	none
O=C(O)C1Nc2c(cccc2C(F)(F)F)C2C=CCC12 (centres undefined)	GRK2 aptamer HTS 75 (no result: Scp1 inh, SUMO1 PPI mod, LMPTP block, STEP block, DNMT1 inh)
Cc1cc(/C=N/NC(=O)C(O)(c2ccccc2)c2ccccc2)c(C)n1-c1cccc(C(=O)O)c1	DNMT1 inh 53.9
C[C@]12c3[nH]c4ccccc4c3CCN1C(=O)C(CC(=O)NCCc1ccccn1)C[C@@H]2C(=O)N1CCOCC1 (some centres undefined)	GRK2 aptamer HTS 81
O=c1cc(-c2cc3ccccc3o2)c2cc(O)ccc2o1	LMPTP block 58
C/C(=N\NC(=O)CCCOc1ccc(Cl)cc1C)c1ccc(C)o1	GRK2 aptamer HTS 90
CCCNC(=O)C1(C)CCCN(Cc2ccc(-c3ccccc3)o2)C1 (centres undefined)	none (no result: Scp1 inh, GRK2 aptamer HTS)
COC1=C/C(=C/c2c(N)n3nc(CC(=O)N4CCCC4)sc3nc2=O)C=CC1=O	none
CCN1C(=O)/C(=C\c2ccc(-c3cccc(C(=O)OC)c3)o2)SC1=Nc1ccc(C(=O)O)cc1	none (no result: Scp1 inh, SUMO1 PPI mod, LMPTP block, STEP block, DNMT1 inh)
Cc1ccc(/C=N/Nc2cc(C)nc(NCc3ccccc3)n2)cc1	none
CCOC(=O)C1=C(c2ccccc2)N=c2s/c(=C\c3cc(OC)c(OC)c(OC)c3)c(=O)n2C1c1cccs1 (centres undefined)	none
CC1=C(C#N)C(C)(C)C(C#N)=C(C)N1	none (no result: Scp1 inh, GRK2 aptamer HTS)
Cc1ccc(S(=O)(=O)N(C)C)cc1NC(=O)COC(=O)COc1ccc2c(C)cc(=O)oc2c1	none
Oc1ccc(/C=N/Nc2ccnc3cc(Cl)ccc23)cc1O	SUMO1 PPI mod 54.9
CCN(CC)c1ncnc2c1ncn2[C@H]1CN(Cc2ccc3c(c2)OCO3)C[C@@H](CO)O1	none (no result: Scp1 inh, GRK2 aptamer HTS)
O=C(NCCNC(=O)c1ccc(-c2cc(Cl)ccc2Cl)o1)c1cnccn1	none (no result: Scp1 inh, GRK2 aptamer HTS)
COc1ccc2[nH]c(=O)c(-c3nnn(-c4ccccc4)n3)cc2c1	none (no result: GRK2 aptamer HTS)
Clc1ccc(-c2nc3c4ccccc4ccn3c2Cc2ccccc2)cc1	none (no result: Scp1 inh, GRK2 aptamer HTS)
CCOC(=O)c1ccc(-n2cnc(-c3ccc([N+](=O)[O-])cc3)c2)cc1	none (no result: Scp1 inh, GRK2 aptamer HTS)
Cc1nc(N2CCN(S(=O)(=O)c3cccs3)CC2)c2c(-c3ccccc3)c(C)sc2n1	none (no result: Scp1 inh, GRK2 aptamer HTS)
CN(C)C(=O)c1cccc(-c2cnc3c(NC=O)cc(-c4ccccc4N(C)C)cn23)c1	DNMT1 inh 140.6 (no result: Scp1 inh, GRK2 aptamer HTS)
COc1cc(-c2nnc(SCc3cc(=O)oc4cc(O)c(O)cc34)o2)cc(OC)c1OC	Scp1 inh 72.8, LMPTP block 62.6, DNMT1 inh 63.6
CC(C)C[C@H]1CN([C@@H](CC(C)C)CN2CCCC2CN2C(=S)NC[C@@H]2Cc2ccccc2)C(=S)N1CCc1ccccc1 (some centres undefined)	none (no result: Scp1 inh, GRK2 aptamer HTS, STEP block, DNMT1 inh)
C[C@@H]1CC=C[C@H]2[C@H]1C(=O)N(Cc1ccccc1)[C@H]2c1ccc(-c2ccc(N(C)C)cc2)cc1F	none
COc1ccc(/C=C/C(=O)Nc2cccc(C(C)=O)c2)cc1	GRK2 aptamer HTS 88
CCCCn1nnnc1C(c1cc2ccccc2o1)N1CCN(c2ccccc2F)CC1 (centres undefined)	none (no result: Scp1 inh, GRK2 aptamer HTS, STEP block, DNMT1 inh)
COC(=O)C1=C(O)/C(=C\c2ccc(CNS(=O)(=O)c3ccccc3)o2)N=C1C	GRK2 aptamer HTS 72
COc1ccc(N=Cc2cc(Cc3ccccc3Cl)cc([N+](=O)[O-])c2O)cc1OC	Scp1 inh 67
COC(=O)C[C@H]1CC[C@H](NC(=O)Nc2ccccc2)[C@@H](CO)O1	none (no result: Scp1 inh, GRK2 aptamer HTS, STEP block, DNMT1 inh)
CCc1nc2ccc(C(=O)NCCOc3ccc(OC)cc3)cn2c1N(CCC(C)C)CCN(C)C	none (no result: Scp1 inh, GRK2 aptamer HTS)
CCOC(=O)[C@]12CCC=C1N(Cc1cccc3ccccc13)C(=O)[C@H](CC(=O)NCC1CCCCC1)C2	none (no result: Scp1 inh, GRK2 aptamer HTS, STEP block, DNMT1 inh)
CCOc1ccc(Cl)cc1/C=N/NC(=O)c1ccccc1	none
COc1cc(OC)c2c(O)c3c(c(-c4c5c(c(O)c6c(OC)cc(OC)cc46)CO[C@@H](C)[C@H]5O)c2c1)[C@H](O)[C@H](C)OC3	Scp1 inh 55, LMPTP block 51, DNMT1 inh 100
CCN(CC)C(=O)C1=C(C)N(CCCN2CCCC2=O)C(=O)C(CC(=O)NCCCCc2ccccc2)C1 (centres undefined)	none (no result: Scp1 inh, GRK2 aptamer HTS)
O=C(COC(=O)c1ccco1)Nc1ccc2[nH]c(=O)[nH]c2c1	SUMO1 PPI mod 51
Cc1ccc(NC(=S)NC(=O)CC2CC(C)(C)OC2=O)cc1 (centres undefined)	none
CSCCC(C(=O)Nc1c(C)cccc1C)n1c(COc2ccc(C)cc2)nc2ccccc21 (centres undefined)	none (no result: Scp1 inh, GRK2 aptamer HTS, STEP block, DNMT1 inh)
COc1ccc(Nc2nc(N3CCCC3)c3ccccc3n2)cc1	LMPTP block 51.4
NC(=O)C1CC2(C1)CC(C(N)=O)C2 (centres undefined)	none (no result: GRK2 aptamer HTS)
CSCCC(NS(=O)(=O)c1ccc(Cl)cc1)C(=O)OCc1c(Cl)cccc1Cl (centres undefined)	none
COc1ccc(Nc2ccnc3ccccc23)cc1	LMPTP block 56
O=c1c2c(-c3ccccc3)csc2nc2c3ccccc3c(NCCN3CCOCC3)nn12	SUMO1 PPI mod 64 (no result: GRK2 aptamer HTS)
CN(Cc1ccccc1)c1ccc(C(CC(N)=O)NC(=O)Cc2cccc3ccccc23)cc1[N+](=O)[O-] (centres undefined)	none
NC1=NC[C@H](Cc2ccc(O)cc2)N1CCc1cc(C(F)(F)F)cc(C(F)(F)F)c1	none
CCN(CC)S(=O)(=O)c1ccc(Cl)c(NC(=O)COc2ccc3c(C)cc(=O)oc3c2)c1	GRK2 aptamer HTS 100
CCc1cccc(CC)c1NC(=O)COC(=O)c1cccc(-c2ccc(OC(C)=O)cc2)c1	GRK2 aptamer HTS 100
COc1cccc(/C=N/NC(=O)c2cc3c(OC)cccc3[nH]2)c1O	SUMO1 PPI mod 51
COc1ccc(S(=O)(=O)N2CCN(CC(=O)c3ccc(O)c(O)c3)CC2)cc1	LMPTP block 70
Cc1ccc(C)n1Cc1ccc(C(=O)O)cc1	Scp1 inh 114, GRK2 aptamer HTS 88, STEP block 93, DNMT1 inh 106

Source: PubChem BioAssay
